Laboratory results from ChEMBL document CHEMBL1799948, “Side chain SAR of bicyclic β-lactamase inhibitors (BLIs). 2. N-Alkylated and open chain analogs of MK-8712” (Bioorg Med Chem Lett, 2011).

Columns and labels:
Beta-lactamase = Beta-lactamase (Pseudomonas aeruginosa (strain ATCC 15692 / PAO1 / 1C / PRS 101 / LMG12228), UniProt P24735); assay: Inhibition of Pseudomonas aeruginosa CL5701 AmpC by spectrophotometric assay
Method in brief: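 AmpC from Pseudomonas aeruginosa, in 100 mM KH₂PO₄ buffer pH 7 with 0.005% BSA. Inhibitor serially diluted from DMSO and preincubated with enzyme 40 min at room temperature. Nitrocefin then added for a further 40 min. Quenched with 2.5 N acetic acid, absorbance read at 492 nm. IC₅₀ taken from semi-log plots of inhibition versus inhibitor concentration.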

[1] = target: Beta-lactamase (Pseudomonas aeruginosa (strain ATCC 15692 / PAO1 / 1C / PRS 101 / LMG12228)) (UniProt P24735); assay: Inhibition of AmpC in Pseudomonas aeruginosa CL5701 assessed as concentration required to reduce the imipenen MIC from 32 ug/ml to 4 ug/ml by in vitro synergy assay
Beta-lactamase (Pseudomonas aeruginosa (strain ATCC 15692 / PAO1 / 1C / PRS 101 / LMG12228)), sequence (P24735 27-397 limits assumed): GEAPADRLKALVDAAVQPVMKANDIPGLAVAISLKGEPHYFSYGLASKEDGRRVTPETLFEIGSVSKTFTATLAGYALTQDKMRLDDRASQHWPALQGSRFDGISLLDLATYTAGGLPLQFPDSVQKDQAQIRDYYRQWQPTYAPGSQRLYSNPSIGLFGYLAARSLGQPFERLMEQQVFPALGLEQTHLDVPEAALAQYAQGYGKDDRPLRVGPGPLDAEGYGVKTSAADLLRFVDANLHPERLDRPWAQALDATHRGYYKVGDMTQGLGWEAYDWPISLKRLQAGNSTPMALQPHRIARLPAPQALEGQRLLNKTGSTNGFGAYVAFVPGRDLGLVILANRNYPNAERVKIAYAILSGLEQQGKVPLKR

Beta-lactamase, sequence (P24735 whole entry): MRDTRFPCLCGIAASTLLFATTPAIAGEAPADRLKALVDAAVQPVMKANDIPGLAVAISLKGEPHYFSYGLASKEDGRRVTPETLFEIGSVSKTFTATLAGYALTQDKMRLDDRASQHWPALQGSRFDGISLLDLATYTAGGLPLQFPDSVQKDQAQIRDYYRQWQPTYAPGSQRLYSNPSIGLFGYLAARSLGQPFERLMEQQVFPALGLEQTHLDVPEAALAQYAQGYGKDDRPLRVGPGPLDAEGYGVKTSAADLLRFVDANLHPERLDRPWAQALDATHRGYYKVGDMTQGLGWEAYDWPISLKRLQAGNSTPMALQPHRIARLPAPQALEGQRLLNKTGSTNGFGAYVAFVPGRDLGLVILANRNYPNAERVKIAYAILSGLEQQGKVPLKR

Compound	IC50 (Beta-lactamase) [nM]	Activity [1] [µM]
O=C1[C@H]2NCC[C@H]2N1S(=O)(=O)O	> 250000	> 100
O=C(N[C@H]1CCCN(CCO)CC1)N1CC[C@@H]2[C@H]1C(=O)N2S(=O)(=O)O	900	25
CC(C)NC(=O)N1CC[C@@H]2[C@H]1C(=O)N2S(=O)(=O)O	1800	> 100
CN1CCC[C@H](NC(=O)N2CC[C@@H]3[C@H]2C(=O)N3S(=O)(=O)O)CC1	2600	25
C[N+]1(C)CCC[C@H](NC(=O)N2CC[C@@H]3[C@H]2C(=O)N3S(=O)(=O)[O-])CC1	1500	50
CN(C)CCN1CCC[C@H](NC(=O)N2CC[C@@H]3[C@H]2C(=O)N3S(=O)(=O)O)CC1	900	100
CNCCCNC(=O)N1CC[C@@H]2[C@H]1C(=O)N2S(=O)(=O)O	5300	50

Further compounds by falling IC50 (Beta-lactamase), results first:

IC50 (Beta-lactamase) [nM]	Activity [1] [µM]	Compound
16000	> 100	NC(=O)N1CC[C@@H]2[C@H]1C(=O)N2S(=O)(=O)O
3500	25	CNCCCCNC(=O)N1CC[C@@H]2[C@H]1C(=O)N2S(=O)(=O)O
2100	25	CN(C)CCCNC(=O)N1CC[C@@H]2[C@H]1C(=O)N2S(=O)(=O)O
1900	100	CN(C)CCCCCNC(=O)N1CC[C@@H]2[C@H]1C(=O)N2S(=O)(=O)O
1600	25	CN(C)CCCCNC(=O)N1CC[C@@H]2[C@H]1C(=O)N2S(=O)(=O)O
1100	50	O=C(N[C@H]1CCCN(CCCO)CC1)N1CC[C@@H]2[C@H]1C(=O)N2S(=O)(=O)O
600	25	NCCN1CCC[C@H](NC(=O)N2CC[C@@H]3[C@H]2C(=O)N3S(=O)(=O)O)CC1
